Only some compounds are listed: those with a hit (about 2.9% of all), similar ones and a draw of the others.
CRFR2-BP ag: CRF-BP/CRF-R2 complex agonism; HEK293 CRF-R2/CRF-BP, calcium dye fluorescence (FLIPR); percent of saturating CRF peptide response; AID 588473; hit rate 0.46% among 350,000; activation, % at 13.2 µM;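 active means activation of at least 50%, plus an integration ratio under a set limit after plate pattern correction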
DDE Tn6 FP inh: disrupts Tn6 cyclic peptide binding to fibrin D-Dimer-E complex | P02675 | Fibrin DD(E) TRITC-Tn6 fluorescence polarization displacement | hit rate 0.21% among 370,000 | inhibition, % at 8.3 µM;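 active means inhibition above a per-campaign cutoff: mean of compounds within control limits plus 3 SD, cut at about 15% in these data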
CendR NRP1 mod: alters CendR peptide binding to human NRP-1 | O14786 | FAM-RPARPAR peptide binding to NRP-1, fluorescence polarization | inhibition, % at 25 µM | hit rate 0.85% among 360,000 | AID 602438;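 active means inhibition or corrected inhibition above about 18%, plus a signal ratio from 0.5 to 1.5, limit read from the data, passing the limit was not always enough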
DDE Tn7 FP inh: inhibitors of Tn7 peptide binding to human fibrin DD(E); FP displacement of FITC-Tn7 peptide from fibrin DD(E); 0% = median of compound wells per plate; hit rate 0.13% among 370,000; P02675; inhibition, % at 8.3 µM;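 active means inhibition above the mean of compounds falling within the control limits plus 3 SD of them, cut at about 14% in these data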
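Assay system: human fibrin DD(E) protein / Input: 2 µM fibrin DD(E) / Benchmarks: high control of 10 µM Aha-Tn7 peptide / Measured by: fluorescence polarization of the labelled Tn7 tracer / Medium: Tris buffer with calcium and detergent, pH 7.8 / Timing: 10 min compound pre-incubation, 3 h probe incubation at room temperature / Repeats: one replicate per compound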
CRFBP-R2 block: CRF-BP/CRF-R2 complex antagonism; inhibition, % at 11.8 µM; HEK293 CRF-R2/CRF-BP, CRF-induced calcium fluorescence; hit rate 0.59% among 350,000; AID 588475;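 active means inhibition of the ligand-induced calcium signal above about 50% at the single tested concentration, limit read from the data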
KLK7 zymogen act: activators of human kallikrein-7 zymogen. activation, % at 7 µM. P49862. hit rate 0.9% among 370,000. purified proKLK7, EDANS-DABCYL substrate fluorescence; 100% is mature enzyme control, 0% vehicle;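 active means activation above the mean of all tested compounds plus 3 SD, computed per campaign excluding outliers beyond control limits, cut at about 13% in these data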
Target sequence (P49862 whole entry, looked up): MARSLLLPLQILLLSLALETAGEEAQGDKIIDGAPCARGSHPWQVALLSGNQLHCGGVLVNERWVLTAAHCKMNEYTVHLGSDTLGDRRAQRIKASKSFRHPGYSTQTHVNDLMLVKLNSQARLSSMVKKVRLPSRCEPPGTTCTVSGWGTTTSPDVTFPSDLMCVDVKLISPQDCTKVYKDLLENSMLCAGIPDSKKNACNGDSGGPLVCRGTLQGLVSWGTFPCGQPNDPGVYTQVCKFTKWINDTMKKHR
Numbers stand for hits; ! = not confirmed by another sample.

CCCC/C(C)=C/[C@@H](NP(=O)(c1ccccc1)c1ccccc1)c1ccccc1 was read as CRFR2-BP ag inactive, DDE Tn6 FP inh inactive, CendR NRP1 mod inactive, DDE Tn7 FP inh 14, CRFBP-R2 block inactive and KLK7 zymogen act inactive.
Cc1cccc(C(C)c2cnc[nH]2)c1C (configuration not stated) was read as DDE Tn6 FP inh inactive, DDE Tn7 FP inh inactive and KLK7 zymogen act inactive.
For O=C(NC1CCCCC1)N1Cc2cc(Br)ccc2-n2nncc2C1 the results were DDE Tn6 FP inh inactive, DDE Tn7 FP inh inactive and KLK7 zymogen act inactive.
For CC(C)CCP(=O)(O)O the results were DDE Tn6 FP inh inactive, DDE Tn7 FP inh inactive and KLK7 zymogen act inactive.
Screening CC1=CC(=O)OC2CC3OC4C[C@@H](C)C5OC6CC7O[C@]8(C)C/C=C\C9OC%10CC%11OC(CC(C)C%12OCCO%12)CC(O)[C@]%11(C)OC%10CC9OC8C[C@]7(C)O[C@]6(C)CCC5OC4C[C@]3(C)OC12 (some centres not stated) returned CRFR2-BP ag 75, CendR NRP1 mod inactive and CRFBP-R2 block inactive.
Screening CN1CC[C@@]2(C)c3cc(O)ccc3N(C)[C@@H]12 returned CRFR2-BP ag inactive, DDE Tn6 FP inh inactive, CendR NRP1 mod 28!, DDE Tn7 FP inh inactive, CRFBP-R2 block inactive and KLK7 zymogen act inactive.
For COC(=O)C1=C(c2ccc(S(C)(=O)=O)cc2)C[C@@H]2CC[C@H]1N2C the results were CRFR2-BP ag inactive, DDE Tn6 FP inh inactive, CendR NRP1 mod 35, DDE Tn7 FP inh inactive, CRFBP-R2 block inactive and KLK7 zymogen act inactive.
For CC(C)c1ccc(C(c2c(O)c3ccccc3oc2=O)c2c(O)c3ccccc3oc2=O)cc1 the results were CRFR2-BP ag inactive, DDE Tn6 FP inh inactive, CendR NRP1 mod inactive, DDE Tn7 FP inh inactive, CRFBP-R2 block 64 and KLK7 zymogen act inactive.
`CCN1CC=C(c2c[nH]c3ccccc23)CC1` gave CRFR2-BP ag inactive, DDE Tn6 FP inh inactive, CendR NRP1 mod 31, DDE Tn7 FP inh inactive, CRFBP-R2 block inactive and KLK7 zymogen act inactive.
CC(C)C(C(=O)NC(C)(C)C)N1C(=O)CN=C(c2ccccc2)c2ccccc21 (configuration not stated) was read as DDE Tn6 FP inh inactive, DDE Tn7 FP inh inactive and KLK7 zymogen act inactive.
Screening C/C(=C\c1ccc(N(C)C)cc1)[N+](=O)[O-] returned CRFR2-BP ag inactive, DDE Tn6 FP inh inactive, CendR NRP1 mod inactive, DDE Tn7 FP inh inactive, CRFBP-R2 block inactive and KLK7 zymogen act inactive.
C=CCn1c(O)c(C(CC)=NCCCO)c(=O)[nH]c1=O was read as CRFR2-BP ag inactive, DDE Tn6 FP inh inactive, CendR NRP1 mod inactive, DDE Tn7 FP inh inactive, CRFBP-R2 block inactive and KLK7 zymogen act inactive.
`C=C1[C@@H](C)C2[C@H](Cc3ccccc3)NC(=O)[C@]23[C@H](OC(C)=O)/C=C/[C@@](C)(O)C(=O)[C@@H](C)C/C=C/[C@H]3[C@@H]1O` (some centres not stated) gave DDE Tn6 FP inh inactive, DDE Tn7 FP inh inactive and KLK7 zymogen act inactive.
Oc1c(Br)cc(-c2ccccc2)cc1Br was read as CRFR2-BP ag inactive, DDE Tn6 FP inh inactive, CendR NRP1 mod inactive, DDE Tn7 FP inh inactive, CRFBP-R2 block 72 and KLK7 zymogen act inactive.
COC(=O)C1=C[C@H]([C@@H](C)[C@H](OC)c2ccccc2Br)[C@@H]2[C@H]1c1ccccc1N2C was read as DDE Tn6 FP inh inactive, DDE Tn7 FP inh inactive and KLK7 zymogen act inactive.
For CCN(CC)c1ccc(N=Cc2c(O)n(Cc3ccco3)c(=O)[nH]c2=O)cc1 the results were CRFR2-BP ag 60, DDE Tn6 FP inh inactive, CendR NRP1 mod inactive, DDE Tn7 FP inh inactive, CRFBP-R2 block inactive and KLK7 zymogen act inactive.
CN(C)C1=NP(N(C)C)(N(C)C)=NC(c2ccccc2)=N1 was read as CRFR2-BP ag inactive, DDE Tn6 FP inh inactive, CendR NRP1 mod inactive, DDE Tn7 FP inh inactive, CRFBP-R2 block 52 and KLK7 zymogen act inactive.

Assay outcomes from PubChem BioAssay.
